Assay results reported in ChEMBL document CHEMBL2177069, “Novel peptidomimetic compounds containing redox active chalcogens and quinones as potential anticancer agents” (Eur J Med Chem, 2012).
pIC50: −log10 of the molar value.

How the values were obtained:
RXF 393 = experiment: Cytotoxicity against human RXF393 cells; assay type: functional
Saccharomyces cerevisiae [1] = experiment: Growth inhibition of PST2-deficient Saccharomyces cerevisiae YDR032C mutant at 20 ug/disc 24 to 48 hrs by agar diffusion assay; assay type: functional; details: read-out: DIZ
How it was run: (§1)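 S. cerevisiae deletion mutants or wild type grown on YPD, seeded into liquid agar medium at an optical density of 0.1. 6 mm paper discs soaked with methanolic compound solution were placed on the plates and incubated at 30 °C. Growth was checked after 1 and 2 days, and the inhibition zone diameter was recorded in mm.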

OVCAR-3 = experiment: Cytotoxicity against human OVCAR3 cells; assay type: functional
TK-10 = experiment: Cytotoxicity against human TK10 cells; assay type: functional
SW-620 = experiment: Cytotoxicity against human SW620 cells; assay type: functional
NCI-H460 = experiment: Cytotoxicity against human NCI-H460 cells; assay type: functional
SN12C = experiment: Cytotoxicity against human SN12C cells; assay type: functional
A-431 = experiment: Cytotoxicity against human A431 cells after 24 hrs by MTT assay; assay type: functional, cell-based; details: A-431, 24 h
How it was run: (§2)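 MTT assay. Cells were seeded at 50,000 cells/mL in medium with 10% fetal calf serum and grown for two days at 37 °C, 10% CO2. Serial dilutions of compound were then added for 24 h. MTT was added (final 0.5 mg/mL) for 2 h, and the formazan was pelleted, washed, dissolved in isopropanol with 0.4% HCl and read at 590 nm. IC50 is the concentration giving 50% of untreated-control absorbance, taken from dose-response curves; mean of two parallel experiments.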

U-251 = experiment: Cytotoxicity against human U251 cells; assay type: functional
HOP-92 = experiment: Cytotoxicity against human HOP92 cells; assay type: functional
SF-539 = experiment: Cytotoxicity against human SF539 cells; assay type: functional
MCF7 = experiment: Cytotoxicity against human MCF7 cells after 24 hrs by MTT assay; assay type: functional, cell-based; details: MCF7, 24 h; how it was run: as §2
UO-31 = experiment: Cytotoxicity against human UO31 cells; assay type: functional
BT-549 = experiment: Cytotoxicity against human BT549 cells; assay type: functional
Saccharomyces cerevisiae [2] = experiment: Growth inhibition of GTT2-deficient Saccharomyces cerevisiae YLL060C mutant at 20 ug/disc after 24 to 48 hrs by agar diffusion assay; assay type: functional; details: read-out: DIZ; how it was run: as §1
SK-MEL-5 = experiment: Cytotoxicity against human SK-MEL-5 cells; assay type: functional
NCI-H23 = experiment: Cytotoxicity against human NCI-H23 cells; assay type: functional
LOX IMVI = experiment: Cytotoxicity against human LOXIMVI cells; assay type: functional
COLO 205 = experiment: Cytotoxicity against human COLO205 cells; assay type: functional
Hs-578T = experiment: Cytotoxicity against human Hs578T cells; assay type: functional
MDA-MB-468 = experiment: Cytotoxicity against human MDA-MB-468 cells; assay type: functional
A498 = experiment: Cytotoxicity against human A498 cells after 24 hrs by MTT assay; assay type: functional, cell-based; details: A498, 24 h; how it was run: as §2
HT-29 = experiment: Cytotoxicity against human HT-29 cells; assay type: functional
SNB-75 = experiment: Cytotoxicity against human SNB75 cells; assay type: functional
HL-60 = experiment: Cytotoxicity against human HL60 cells; assay type: functional
OVCAR-5 = experiment: Cytotoxicity against human OVCAR5 cells; assay type: functional
HOP-62 = experiment: Cytotoxicity against human HOP62 cells; assay type: functional
SF-295 = experiment: Cytotoxicity against human SF295 cells; assay type: functional
RPMI-8226 = experiment: Cytotoxicity against human RPMI8226 cells; assay type: functional
M14 = experiment: Cytotoxicity against human M14 cells; assay type: functional
A549 = experiment: Cytotoxicity against human A549 cells; assay type: functional
HUVEC = experiment: Cytotoxicity against human HUVEC cells after 24 hrs by MTT assay; assay type: cell-based; how it was run: as §2
NCI-H322M = experiment: Cytotoxicity against human NCI-H322M cells; assay type: functional
MDA-MB-435 = experiment: Cytotoxicity against human MDA-MB-435 cells; assay type: functional
SK-MEL-28 = experiment: Cytotoxicity against human SK-MEL-28 cells; assay type: functional
PC-3 = experiment: Cytotoxicity against human PC3 cells; assay type: functional
T47D = experiment: Cytotoxicity against human T47D cells; assay type: functional
UACC-62 = experiment: Cytotoxicity against human UACC62 cells; assay type: functional
HCT-116 = experiment: Cytotoxicity against human HCT116 cells; assay type: functional
HCC 2998 = experiment: Cytotoxicity against human HCC2998 cells; assay type: functional
HCT-15 = experiment: Cytotoxicity against human HCT15 cells; assay type: functional

CC1=C([Se]CC(OC(=O)[C@@H](CO)NC(=O)OC(C)(C)C)C(=O)NC(C)(C)C)C(=O)c2ccccc2C1=O (stereo not given in full)
GI50 (RXF 393): 1.86 µM
LC50 (RXF 393): 5.75 µM
TGI (RXF 393; read-out: pTGI (converted)): 3.31 µM
zone of inhibition at 20 µg/disc (Saccharomyces cerevisiae [1]): 11 mm
GI50 (OVCAR-3): 1.78 µM
LC50 (OVCAR-3): 5.62 µM
TGI (OVCAR-3; read-out: pTGI (converted)): 3.16 µM
GI50 (TK-10): 2 µM
LC50 (TK-10): 6.03 µM
TGI (TK-10; read-out: pTGI (converted)): 3.47 µM
GI50 (SW-620): 1.78 µM
LC50 (SW-620): 6.31 µM
TGI (SW-620; read-out: pTGI (converted)): 3.31 µM
GI50 (NCI-H460): 0.457 µM
LC50 (NCI-H460): 7.41 µM
TGI (NCI-H460; read-out: pTGI (converted)): 1.78 µM
GI50 (SN12C): 1.86 µM
LC50 (SN12C): 6.31 µM
TGI (SN12C; read-out: pTGI (converted)): 3.39 µM
pIC50 (A-431): 5.70
GI50 (U-251): 0.977 µM
LC50 (U-251): 6.61 µM
TGI (U-251; read-out: pTGI (converted)): 2.57 µM
GI50 (HOP-92): 1.86 µM
LC50 (50% lethal concentration) (HOP-92): 6.31 µM
TGI (HOP-92; read-out: pTGI (converted)): 3.39 µM
GI50 (SF-539): 1.58 µM
LC50 (SF-539): 5.89 µM
TGI (SF-539; read-out: pTGI (converted)): 3.09 µM
pIC50 (MCF7): 5.52
GI50 (UO-31): 1.45 µM
LC50 (UO-31): 6.03 µM
TGI (UO-31; read-out: pTGI (converted)): 2.95 µM
GI50 (BT-549): 1.58 µM
LC50 (BT-549): 5.37 µM
TGI (BT-549; read-out: pTGI (converted)): 2.95 µM
zone of inhibition at 20 µg/disc (Saccharomyces cerevisiae [2]): 21 mm
GI50 (SK-MEL-5): 1.58 µM
LC50 (SK-MEL-5): 5.5 µM
TGI (SK-MEL-5; read-out: pTGI (converted)): 2.95 µM
GI50 (NCI-H23): 1.48 µM
LC50 (NCI-H23): 6.92 µM
TGI (NCI-H23; read-out: pTGI (converted)): 3.24 µM
GI50 (LOX IMVI): 1.58 µM
LC50 (LOX IMVI): 5.75 µM
TGI (LOX IMVI; read-out: pTGI (converted)): 3.02 µM
GI50 (COLO 205): 1.82 µM
CC50 (COLO 205; read-out: pLC50 (the source's name) (converted)): 6.03 µM
TGI (COLO 205; read-out: pTGI (converted)): 3.31 µM
GI50 (Hs-578T): 2.82 µM
LC50 (Hs-578T): > 100 µM
GI50 (MDA-MB-468): 0.759 µM
LC50 (MDA-MB-468): 5.89 µM
TGI (MDA-MB-468; read-out: pTGI (converted)): 2.29 µM
pIC50 (A498): 5.30
GI50 (HT-29): 2.29 µM
LC50 (HT-29): 9.77 µM
TGI (HT-29; read-out: pTGI (converted)): 4.79 µM
GI50 (SNB-75): 1.29 µM
LC50 (SNB-75): 5.13 µM
TGI (SNB-75; read-out: pTGI (converted)): 2.57 µM
GI50 (HL-60): 0.871 µM
LC50 (HL-60): > 100 µM
TGI (HL-60; read-out: pTGI (converted)): 3.8 µM
GI50 (OVCAR-5): 2.09 µM
LC50 (OVCAR-5): 6.61 µM
TGI (OVCAR-5; read-out: pTGI (converted)): 3.72 µM
GI50 (HOP-62): 0.525 µM
LC50 (HOP-62): 4.37 µM
TGI (HOP-62; read-out: pTGI (converted)): 1.86 µM
GI50 (SF-295): 0.316 µM
LC50 (SF-295): 22.4 µM
TGI (SF-295; read-out: pTGI (converted)): 1.05 µM
GI50 (RPMI-8226): 2.75 µM
LC50 (RPMI-8226): > 100 µM
TGI (RPMI-8226; read-out: pTGI (converted)): 8.91 µM
GI50 (M14): 1.66 µM
LC50 (M14): 5.62 µM
TGI (M14; read-out: pTGI (converted)): 3.02 µM
GI50 (A549): 1.82 µM
LC50 (A549): 89.1 µM
TGI (A549; read-out: pTGI (converted)): 9.33 µM
pIC50 (HUVEC): 5.52
GI50 (NCI-H322M): 0.447 µM
LC50 (NCI-H322M): 32.4 µM
TGI (NCI-H322M; read-out: pTGI (converted)): 3.72 µM
GI50 (MDA-MB-435): 2 µM
LC50 (MDA-MB-435): 8.32 µM
TGI (MDA-MB-435; read-out: pTGI (converted)): 4.07 µM
GI50 (SK-MEL-28): 2.04 µM
LC50 (SK-MEL-28): 6.17 µM
TGI (SK-MEL-28; read-out: pTGI (converted)): 3.55 µM
GI50 (PC-3): 1.35 µM
LC50 (PC-3): 6.03 µM
TGI (PC-3; read-out: pTGI (converted)): 2.82 µM
GI50 (T47D): 0.331 µM
LC50 (T47D): 8.91 µM
TGI (T47D; read-out: pTGI (converted)): 1.07 µM
GI50 (UACC-62): 1.66 µM
LC50 (UACC-62): 5.62 µM
TGI (UACC-62; read-out: pTGI (converted)): 3.02 µM
GI50 (HCT-116): 1.45 µM
LC50 (HCT-116): 5.37 µM
TGI (HCT-116; read-out: pTGI (converted)): 2.82 µM
GI50 (HCC 2998): 1.82 µM
LC50 (HCC 2998): 5.75 µM
TGI (HCC 2998; read-out: pTGI (converted)): 3.24 µM
GI50 (HCT-15): 2 µM
LC50 (HCT-15): 7.94 µM
TGI (HCT-15; read-out: pTGI (converted)): 3.98 µM
